Source: PubChem BioAssay
In the library only some 2.2% were active in any assay of this set; here they are far more common.
b-catenin transl = modulators of beta-catenin nuclear translocation; AID 1665; nuclear translocation activity, % at 5 µM; HeLa beta-catenin nuclear translocation, immunofluorescence imaging; 190,000 compounds, 0.3% hits;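 active = nuclear translocation activity above 50% at 5 µM, with a well cell count of 50 or more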;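 also: per-cell ratio of nuclear to cytoplasmic median beta-catenin stain intensity; plate controls were DMSO negative control for no effect and GSK-3 inhibitor IX positive control for full effect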
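Read-out: Nuclear/cytoplasmic beta-catenin signal ratio, % activation | Assay system: Human HeLa cell line | Times: 24 h compound exposure at 37°C, 5% CO2 | Signal: Fluorescence imaging of beta-catenin antibody stain plus DAPI | Dosing: 5 µM primary, 0.02–20 µM confirmation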
MT stabilizer = stabilizes microtubules in HeLa cells; % tubulin-high responders, % at 10 µM; HeLa tubulin immunostaining HCS, 24 h; share of cells brighter than vehicle mean+2SD; 200,000 compounds, 0.83% hits;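 active = plate Z-score above 3 for both tubulin-high and condensed-nucleus cell shares, with cell loss under 80%, at 10 µM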;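 also: anti alpha tubulin signal scored within the nucleus-defined area of each cell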
BaF3 tox = reduces parental Ba/F3 cell viability, JAK2V617F counter-screen; CellTiter-Glo ATP luminescence; inhibition, % at 5.6 µM; 220,000 compounds, 1.1% hits; AID 1486;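 active = inhibition above a per-campaign cutoff, the mean inhibition of all tested compounds plus 3 SD, cut at about 27% in these data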;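 also: 0% = DMSO wells and 100% = JAK Inhibitor I control wells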
Ba/F3 V617F tox = loss of viability in JAK2V617F-driven Ba/F3 cells; AID 1446; 220,000 compounds, 1.1% hits; Ba/F3 EpoR-JAK2V617F viability, ATP luminescence; inhibition, % at 5.6 µM;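 active = inhibition above the campaign mean plus 3 SD over all tested compounds, cut at about 24% in these data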;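 also: cytokine-independent growth of Ba/F3 cells driven by EpoR plus mutant JAK2; 0% = DMSO-treated cells and 100% = JAK inhibitor I control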
APP transl inh = APP translation inhibition; 190,000 compounds, 0.82% hits; AID 1285; SH-SY5Y APP 5'UTR-luciferase reporter, luminescence; inhibition, % at 2 µM;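 active = inhibition above a set limit, derived from the sample mean plus 3 SD, cut at about 45% in these data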
IEC-6 tox = counter-screen for KLF5 inhibitors: cytotoxicity in IEC-6 cells; 290,000 compounds, 0.78% hits; inhibition, % at 5 µM; IEC-6 cytotoxicity, luminescence viability; in the data active = inhibition above about 22%;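 also: 0% = plate median of test compound wells and 100% = cytotoxic reference compound wells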
The depositor's hits bear a star; nt = no result given.

SMILES	b-catenin transl	MT stabilizer	BaF3 tox	Ba/F3 V617F tox	APP transl inh	IEC-6 tox
CCCSc1nsc(SCCC)c1C#N	nt	2	2	-4	-1	1
COc1ccc(C2=NS(=O)(=O)N(C)C(C(=O)N3CCc4ccccc4C3)=C2)cc1OC	nt	nt	nt	nt	nt	1
Clc1ccccc1C1Nc2cccc3cccc(c23)N1	nt	nt	nt	nt	nt	-8
O=C(NCCCCc1ccccc1)c1ccccc1	0	2	2	-1	21	-1
CCOC(=O)C1CCCCN1C(=O)CCc1c(C)nc2cc(-c3ccccc3)nn2c1C (centres undefined)	nt	4	3	-1	52*	-3
CC(C)(C)NC(=O)NC(=O)COC(=O)CCC1CCCC1	-1	nt	0	-4	nt	2
Cn1c(N=Nc2ccccc2)nc2ccccc21	10	2	31*	31*	-180	38*
Nc1c(C(=O)NC2CC2)sc2nc3c(c(-c4ccco4)c12)CC/C3=C/c1ccco1	4	2	1	-5	51*	-19
C=CCN(CC=C)C(=O)C1CCN(S(=O)(=O)c2ccc(N3CCCC3=O)cc2)CC1	nt	nt	nt	nt	nt	-6
Cc1ccccc1-n1nc2c(c1NC(=O)c1ccc3c(c1)OCO3)CS(=O)(=O)C2	nt	nt	nt	nt	nt	-10
CC(C)C[C@H](NC(=O)c1nc[nH]c1C(=O)N1CCN(C(=O)OC(C)(C)C)CC1)C(=O)OC(C)(C)C	3	1	-3	3	52*	-4
O=C(c1ccco1)N1CCN(C(=O)C2CC(=O)N(c3ccc(Cl)cc3)C2)CC1 (centres undefined)	nt	nt	nt	nt	nt	-2
CC(=O)c1ccc(N2CCN(c3ccc(C(F)(F)F)cn3)CC2)cc1	-2	2	10	1	-17	1
CCOc1ccc2c(c1)-c1c(ssc1=S)C(C)(C)N2C(=O)c1ccco1	68*	13	3	2	-3	0
COc1coc(C(O)CN)cc1=O (centres undefined)	nt	3	8	6	20	1
Cc1ccc(-c2[nH]ncc2CN2CCN(C(=O)c3cccs3)CC2)cc1C	nt	nt	nt	nt	nt	2
Fc1ccc(F)c(CNc2ncnc3cc(Cl)ccc23)c1	nt	nt	nt	nt	nt	10
CCCCNc1nc2sc3c(c2c(=O)n1-c1cccc(Cl)c1)CCN(C)C3	0	nt	68*	80*	nt	-3
Cc1cc(C(F)F)n2nc(C(=O)Nc3cccnc3Cl)nc2n1	-3	2	95*	-4	-4	4
O=C(Nc1ncccc1Cl)c1cc2ccccc2o1	nt	nt	nt	nt	nt	-3
O=C(NC1CCCCC1)C(c1cccnc1)N(C(=O)CCl)c1cccc(Cl)c1 (centres undefined)	25	14*	8	10	26	4
CCOc1ccccc1C(=O)NC1CCNCC1	nt	nt	nt	nt	nt	-2
COc1ccc(N(CC(=O)Nc2ccc(OC)cc2OC)S(=O)(=O)c2ccccc2)cc1	0	8.3*	2	-6	-21	4
Cc1ccc(NC(=O)CS(=O)CC(=O)Nc2cnc3ccccc3c2)cc1Cl (centres undefined)	nt	nt	nt	nt	nt	-1
COc1ccc(C(C)=O)cc1COC(=O)CNC(=O)c1cc(C)cc(C)c1	-4	2	38*	70*	3	4
SMILES	b-catenin transl	MT stabilizer	BaF3 tox	Ba/F3 V617F tox	APP transl inh	IEC-6 tox
Cc1ccc(C(=O)Nc2ccc(C(=O)N/N=C/c3c[nH]c4ccccc34)cc2)cc1	-1	3	3	-2	0	6
COc1cc(/C=N/O)ccc1OCc1ccc(C(=O)O)cc1	3	3	4	0	82*	0
Cc1cc(C)n(CC(=O)N2CCCC(N3CCN(c4ccc(F)cc4)CC3)C2)n1 (centres undefined)	nt	nt	nt	nt	nt	4
CC(C)=CCC/C(C)=C/CCC(C)NCCN1CCNCC1 (centres undefined)	0	3	16	4	-6	34*
O=C(C/C=N/OCc1ccc(Cl)cc1)c1cnc(-c2ccccc2)s1	0	1	-1	-4	-24	-10
Cc1ccc2nc(NC(=O)CCCC(=O)O)sc2c1	-3	3	2	2	60*	-3
COc1ccc(-c2cn(-c3ccc(Cl)cc3)c3[n+]2CCCCC3)cc1	1	nt	68*	71*	nt	3
COc1ccc(CNC(=O)c2cccnc2)cc1	nt	nt	nt	nt	nt	2
COc1cc(/C=C/C(=O)O)cc(S(=O)(=O)NCc2ccco2)c1OC	0	3	90*	1	-14	0
O=C(C/C=N/OCc1c(Cl)cccc1Cl)c1cnc(-c2ccccc2)s1	-2	1	72*	-6	-13	-5
COCc1cc(C)nc(SCC(=O)Nc2ccc3c(c2)n(C)c(=O)n3C)c1C#N	nt	nt	nt	nt	nt	6
O=C(Nc1ccccc1[N+](=O)[O-])C1COc2ccccc2O1 (centres undefined)	nt	nt	nt	nt	nt	-7
O=C(NCc1ccccc1)C(c1ccc(F)cc1)N(C(=O)c1csnn1)c1ccccc1 (centres undefined)	nt	nt	nt	nt	nt	4
CCOc1ccc2nc(NC(=O)c3ccc(OCC4CCCO4)cc3)sc2c1 (centres undefined)	-3	5	60*	56*	-78	-5
O=C(N/N=C/c1c[nH]c2ccccc12)c1ccccc1	nt	nt	nt	nt	nt	0
CCOC(=O)c1c2ccc(OCC(=O)N/N=C/c3ccccc3C(F)(F)F)cc2n2ccccc12	-7	33*	1	0	7	0
C(=C1/CCCC2=C1Nc1ncnn1C2c1ccccc1)/c1ccccc1 (centres undefined)	-1	6	54*	55*	34	26*
COc1cccc(Cn2c(-c3nonc3N)nc3ccccc32)c1	nt	50*	79*	86*	92*	9
c1ccc(-c2ccc(-c3nc(-c4ccccn4)no3)cc2)cc1	3	2	12	12	46*	8
O=C(NN=C1CCCCCC1)c1ccc(Cl)s1	nt	nt	nt	nt	nt	10
C=CCn1c(SCC(=O)N(CCO)CCO)nc2sc3c(c2c1=O)CCC3	nt	nt	nt	nt	nt	-6
COc1ccc(S(=O)(=O)N2CCCCC2)cc1NC(=O)c1ccco1	nt	nt	nt	nt	nt	4
CCc1ccc(-c2cc(C)no2)cc1S(=O)(=O)N1CCN(c2ccc(F)cc2)CC1	nt	nt	nt	nt	nt	-1
O=C(O)c1ccc(N=Nc2c(O)ccc3ncccc23)cc1	nt	nt	nt	nt	nt	8
C=CCn1c(SCC(=O)NC(=O)c2cccn2C)nc2ccccc2c1=O	1	3	3	-2	1	0
SMILES	b-catenin transl	MT stabilizer	BaF3 tox	Ba/F3 V617F tox	APP transl inh	IEC-6 tox
O=C(Nc1ccccc1-c1nc2ccccc2o1)c1ccc2c(c1)OCCO2	nt	15*	0	1	0	1
CCCN1CCN(S(=O)(=O)c2ccc3c(c2)NC(=O)C(C)C(=O)N3)CC1 (centres undefined)	nt	nt	nt	nt	nt	11
O=c1[nH]c2ccccc2n1C1=CCCC1	2	2	2	3	-12	2
Cc1nn(CC(N)=O)c(=O)c2ccccc12	-7	4	44*	20	-7	-8
O=S(=O)(NCC1CCCO1)c1ccc(-c2ccc(S(=O)(=O)NCC3CCCO3)cc2)cc1 (centres undefined)	1	2	80*	52*	6	3
c1ccc(-c2c[n+]3c(n2-c2ccccc2)CCC3)cc1	0	nt	65*	71*	nt	-4
